Screening data deposited in PubChem BioAssay by several laboratories.
A selection: hits, their analogues and other compounds. The true share with any hit is near 2.9%.
KLK7 zymogen act: proKLK7 (human) activation, primary screen; purified proKLK7, EDANS-DABCYL substrate fluorescence; 100% is mature enzyme control, 0% vehicle; activation, % at 7 µM; 370,000 tested, 0.9% active; AID 652039;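 active = activation above the mean of all tested compounds plus 3 SD, computed per campaign excluding outliers beyond control limits, cut at about 13% in these data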
Target sequence (P49862 whole entry, looked up): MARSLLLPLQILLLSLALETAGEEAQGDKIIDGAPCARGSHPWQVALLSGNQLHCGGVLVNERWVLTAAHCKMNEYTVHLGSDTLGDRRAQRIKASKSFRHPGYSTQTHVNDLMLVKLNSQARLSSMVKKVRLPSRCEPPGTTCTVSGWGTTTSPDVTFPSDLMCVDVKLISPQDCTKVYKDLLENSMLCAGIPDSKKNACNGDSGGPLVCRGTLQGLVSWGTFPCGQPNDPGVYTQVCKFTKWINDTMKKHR
NRP1-CendR mod: alters CendR peptide binding to human NRP-1 | FAM-RPARPAR peptide binding to NRP-1, fluorescence polarization | 360,000 tested, 0.85% active | inhibition, % at 25 µM;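 active = inhibition or corrected inhibition above about 18%, plus a signal ratio from 0.5 to 1.5, limit read from the data, passing the limit was not always enough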
CRFBP-R2 block: blocks CRF-induced signaling of the CRF-BP/CRF-R2 complex; AID 588475; inhibition, % at 11.8 µM; HEK293 CRF-R2/CRF-BP, CRF-induced calcium fluorescence; 350,000 tested, 0.59% active;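 active = inhibition of the ligand-induced calcium signal above about 50% at the single tested concentration, limit read from the data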
CRFR2-BP ag: agonists of human CRF-binding protein/CRF-R2 receptor complex; 350,000 tested, 0.46% active; HEK293 CRF-R2/CRF-BP, calcium dye fluorescence (FLIPR); percent of saturating CRF peptide response; activation, % at 13.2 µM; AID 588473;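 active = activation of at least 50%, plus an integration ratio under a set limit after plate pattern correction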;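 note: plate controls were neutral control wells without compound for no effect and CRF at EC100 for full effect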
Tn7 DDE FP: DD(E)-Tn7 binding inhibition, primary FP screen; P02675; inhibition, % at 8.3 µM; AID 720508; FP displacement of FITC-Tn7 peptide from fibrin DD(E); 0% = median of compound wells per plate; 370,000 tested, 0.13% active;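 active = inhibition above the mean of compounds falling within the control limits plus 3 SD of them, cut at about 14% in these data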;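 note: 0% = plate median of compound wells and 100% = 10 µM Aha-Tn7 peptide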
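assay system = human clot-derived fibrin DD(E) complex | quantity = Fibrin-DD(E) at 2 µM final | timing = 10 min preincubation, 3 h with tracer, room temperature | signal = fluorescence polarization | measure = percent inhibition | benchmarks = high control wells with 10 µM unlabelled Aha-Tn7 peptide (full inhibition) | replicates = singlicate testing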
DDE Tn6 FP inh: inhibitors of Tn6 peptide binding to human fibrin DD(E); inhibition, % at 8.3 µM; AID 720509; Fibrin DD(E) TRITC-Tn6 fluorescence polarization displacement; P02675; 370,000 tested, 0.21% active;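 active = inhibition above a per-campaign cutoff: mean of compounds within control limits plus 3 SD, cut at about 15% in these data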;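 note: 0% = median of all compound wells on the plate and 100% = blocking peptide control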
proKLK7 act conf: proKLK7 activation, confirmation. shares compounds with KLK7 zymogen act. purified proKLK7, EDANS-DABCYL substrate fluorescence; scaled: vehicle 0, mature enzyme 100. activation, % at 7 µM. 3,200 tested, 68% active. AID 686949;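 active = activation, as change over the incubation, above the mean of all tested compounds plus 3 SD, cut at about 13% in these data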
EDANS interfere: counter-screen for kallikrein-7 activators: EDANS-DABCYL optical interference. shares compounds with KLK7 zymogen act. activation, % at 7 µM. 3,200 tested, 80% active. EDANS-DABCYL substrate fluorescence interference, no enzyme, 4 h; solvent 0%, active enzyme control 100%. AID 686952;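 active = activation above the all-compound mean plus 3 SD, ignoring values outside control-based bounds, cut at about 4.8% in these data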;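 note: value is the 4 h activation minus the activation read at time zero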
* marks the source's active call; other numbers are inactive results.

Screening COC(=O)[C@]12C[C@H](CC(=O)N3CCN(C(=O)c4ccco4)CC3)C(=O)N(Cc3ccc(Cl)cc3Cl)C1=C[C@H](C1CCCC1)O[C@@H]2C returned KLK7 zymogen act 0, Tn7 DDE FP -6 and DDE Tn6 FP inh 0.
NC(=O)C1CCN(c2nc(-c3ccccc3-c3ccccc3)cs2)CC1 was read as KLK7 zymogen act 0, NRP1-CendR mod 13, CRFBP-R2 block -13, CRFR2-BP ag -3, Tn7 DDE FP 5 and DDE Tn6 FP inh 8.
CCCCNc1nccnc1-c1cccc(C=O)c1 was read as KLK7 zymogen act 212*, NRP1-CendR mod 3, Tn7 DDE FP 0, DDE Tn6 FP inh 7, proKLK7 act conf 299* and EDANS interfere 289*.
`C[C@@H]1OC(C2CCCCC2)N(C)[C@H]2C[C@H]3c4cc(N5CCOCC5)ccc4CCN3C[C@@H]12` (stereo partly drawn) gave KLK7 zymogen act 0, Tn7 DDE FP -5 and DDE Tn6 FP inh -9.
C[C@H]1[C@@H](c2ccccc2)Oc2c(Cl)cccc2S(=O)(=O)N1C was read as KLK7 zymogen act 1, Tn7 DDE FP -3 and DDE Tn6 FP inh 11.
`CCC(C)NC(=O)c1cc2c(=O)n3ccccc3nc2s1` (stereo not drawn) gave KLK7 zymogen act 66*, NRP1-CendR mod -4, CRFBP-R2 block -3, CRFR2-BP ag -2, Tn7 DDE FP -6, DDE Tn6 FP inh 1, proKLK7 act conf 61* and EDANS interfere 70*.
For CNC(=S)NNC(=O)c1cccs1 the results were KLK7 zymogen act 13*, NRP1-CendR mod -5, CRFBP-R2 block 3, CRFR2-BP ag 4, Tn7 DDE FP -6, DDE Tn6 FP inh 6, proKLK7 act conf 14* and EDANS interfere 13*.
N#Cc1cc2ccc(N3CCOCC3)cc2cc1C#N was read as KLK7 zymogen act 34*, NRP1-CendR mod 20, CRFBP-R2 block -7, CRFR2-BP ag 1, Tn7 DDE FP -7, DDE Tn6 FP inh 3, proKLK7 act conf -88 and EDANS interfere -48.
O=C(c1ccncc1)N1CCC(Oc2cccnc2)CC1 was read as KLK7 zymogen act 1, Tn7 DDE FP 0 and DDE Tn6 FP inh -1.
COC(=O)C1=C(N)Oc2cc(C)n(CC3CCCO3)c(=O)c2C1c1ccccc1OC (stereo not drawn) was read as KLK7 zymogen act 0, NRP1-CendR mod -5, CRFBP-R2 block 21, CRFR2-BP ag 0, Tn7 DDE FP 1 and DDE Tn6 FP inh -7.
`CCCCn1c(N)c(N(CCOC)C(=O)COC(=O)c2ccccc2NCCO)c(=O)[nH]c1=O` gave KLK7 zymogen act 36*, NRP1-CendR mod -4, CRFBP-R2 block -8, CRFR2-BP ag 0, Tn7 DDE FP 4, DDE Tn6 FP inh 2, proKLK7 act conf 19* and EDANS interfere 22*.
For Cc1ccccc1C(=O)N1CCC(Oc2cccnc2)CC1 the results were KLK7 zymogen act 0, Tn7 DDE FP 4 and DDE Tn6 FP inh 4.
Screening O=C(Nc1nc2c(s1)CCc1ccccc1-2)c1cccs1 returned KLK7 zymogen act 14*, NRP1-CendR mod -12, CRFBP-R2 block -20, CRFR2-BP ag 0, Tn7 DDE FP 2, DDE Tn6 FP inh -11, proKLK7 act conf 2 and EDANS interfere 15*.
For CONC(=O)c1ccc(-c2cccc3nccn23)cc1 the results were KLK7 zymogen act 13*, NRP1-CendR mod 5, Tn7 DDE FP -4, DDE Tn6 FP inh 0, proKLK7 act conf 6 and EDANS interfere 12*.
